ChEMBL document CHEMBL3351483, “Desmethyl macrolides: synthesis and evaluation of 4-desmethyl telithromycin” (ACS Med Chem Lett, 2014)
Converted amounts (≈) assume the structure as drawn.

Key:
[1] = tested on: Staphylococcus aureus; experiment: Antimicrobial activity against Staphylococcus aureus ATCC 33591 harboring ermA gene; assay type: functional
[2] = Selectivity ratio of MIC for Escherichia coli […] harboring ribosome A2058G mutant to MIC for tolC-negative wild type Escherichia coli DK/pKK3535; assay type: functional
[3] = tested on: Escherichia coli; experiment: Antimicrobial activity against tolC-negative wild type Escherichia coli DK/pKK3535; assay type: functional
Method in brief: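 MIC determined against E. coli DK/pKK3535, a tolC(−) strain that lacks the outer-membrane TolC efflux pump, which recognizes antibacterial drugs, and that carries wild-type ribosomes.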

[4] = tested on: Escherichia coli; experiment: Antimicrobial activity against Escherichia coli SQ171/2058G harboring ribosome A2058G mutant; assay type: functional
[5] = molecular target: Bacterial 70S ribosome; experiment: Binding affinity to Escherichia coli ribosomes after 2 hrs by fluorescence polarization assay in presence of BODIPY-labeled erythromycin A
Method in brief: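 Competitive fluorescence polarization binding assay with isolated E. coli ribosomes and BODIPY-labelled erythromycin as the displaced probe; dissociation constant (Kd) derived from probe displacement.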

[6] = tested on: Escherichia coli; experiment: Antimicrobial activity against tolC-negative Escherichia coli DK/2058G harboring ribosome A2058G mutant; assay type: functional
Method in brief: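 MIC determination in a tolC(−) E. coli strain lacking the outer-membrane efflux pump, carrying a mixed ribosome population of wild-type and A2058G mutant at about 1:1.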

[7] = tested on: Staphylococcus aureus; experiment: Antimicrobial activity against Staphylococcus aureus UCN14 harboring ribosome A2058T mutant; assay type: functional

| Compound | MIC [1] [µg/mL] | Selectivity ratio [2] | MIC [3] [µg/mL] | MIC [4] [µg/mL] | Kd [5] [nM] | MIC [6] [µg/mL] | MIC [7] [µg/mL] |
| --- | --- | --- | --- | --- | --- | --- | --- |
| CC[C@H]1OC(=O)[C@H](C)C(=O)C[C@@H](O[C@@H]2O[C@H](C)C[C@H](N(C)C)[C@H]2O)[C@](C)(OC)C[C@@H](C)C(=O)[C@H](C)[C@H]2N(CCCCn3cnc(-c4cccnc4)c3)C(=O)O[C@]12C | > 128 | 4 | 0.5 (≈ 0.627 µM) | > 256 | 6.4 | 1 (≈ 1.25 µM) | > 128 |
| CC[C@H]1OC(=O)[C@H](C)C(=O)[C@H](C)[C@@H](O[C@@H]2O[C@H](C)C[C@H](N(C)C)[C@H]2O)[C@](C)(OC)C[C@@H](C)C(=O)[C@H](C)[C@H]2N(CCCCn3cnc(-c4cccnc4)c3)C(=O)O[C@]12C [TELITHROMYCIN] | > 128 | – | 0.5 (≈ 0.616 µM) | > 256 | 6.4 | 4 (≈ 4.93 µM) | > 256 |
